Data as given in ChEMBL document CHEMBL1177802, “Novel semicarbazones based 2,5-disubstituted-1,3,4-oxadiazoles: one more step towards establishing four binding site pharmacophoric model hypothesis for anticonvulsant activity” (Bioorg Med Chem Lett, 2010).
Activity calls are given as the source filed them.

Columns and labels:
Rattus norvegicus [1] = assay: Increase in GABA level in Wistar rat midbrain assessed per mg of tissue at 30 mg/kg, ip after 2 hrs; format: functional; settings: route intraperitoneal
Rattus norvegicus [2] = assay: Increase in GABA level in Wistar rat medulla oblangata assessed per mg of tissue at 30 mg/kg, ip after 2 hrs; format: functional, Medulla oblongata; settings: route intraperitoneal
Procedure, shortened: (§1)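 Rats dosed ip, killed by decapitation 2 h after dosing. Midbrain, medulla oblongata and cerebellum were each placed separately in ice-cold 80% ethanol and processed for GABA by a previously reported method. GABA was expressed per 100 mg tissue. Values are the mean ± SEM of six rats, compared with an untreated control group.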

Rattus norvegicus [3] = assay: Increase in GABA level in Wistar rat cerebellum assessed per mg of tissue at 30 mg/kg, ip after 2 hrs; format: functional; settings: route intraperitoneal; procedure, shortened: as §1
Mus musculus [4] = assay: Neurotoxicity in Swiss albino mouse at 300 mg/kg, ip after 0.5 hrs; format: toxicity, organism-based; parameters: dose 300 mg/kg, route intraperitoneal; settings: in vivo
Procedure, shortened: (§2)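 Acute neurotoxicity by rotorod test in mice given 30, 100 and 300 mg/kg ip, assessed 0.5 and 4.0 h after dosing. Reported as the minimal dose producing the effect in half or more of the animals. Absence of activity is judged at the 300 mg/kg maximum.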

Rattus norvegicus [5] = assay: Anticonvulsant activity against subcutaneous strychnine-induced seizures in ip dosed Wistar rat assessed as minimum effective dose after 4 hrs; format: functional; settings: read-out: MED
Procedure, shortened: (§3)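 Rats; subcutaneous strychnine-induced seizure model with compounds given intraperitoneally at 30, 100 and 300 mg/kg. Activity is checked at 0.5 h and 4.0 h and recorded as the minimal dose active in at least half of the animals. Absence of activity is judged at the 300 mg/kg maximum.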

Rattus norvegicus [6] = assay: Anticonvulsant activity against subcutaneous strychnine-induced seizures in Wistar rat at 300 mg/kg, ip after 0.5 hrs; format: functional, organism-based; parameters: dose 300 mg/kg; procedure, shortened: as §3
Mus musculus [7] = assay: Anticonvulsant activity against subcutaneous pentylenetetrazole-induced seizures in ip dosed Swiss albino mouse assessed as minimum effective dose after 4 hrs; format: functional; settings: read-out: MED
Procedure, shortened: (§4)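 Mice; subcutaneous pentylenetetrazole seizure screen after ip dosing at 30, 100 and 300 mg/kg, read 0.5 and 4.0 h post-dose. Scored as the lowest dose protecting at least half of the animals. Absence of activity is judged at the 300 mg/kg maximum.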

Mus musculus [8] = assay: Anticonvulsant activity against subcutaneous pentylenetetrazole-induced seizures in Swiss albino mouse at 300 mg/kg, ip after 0.5 hrs; format: functional, organism-based; parameters: dose 300 mg/kg; procedure, shortened: as §4
Mus musculus [9] = assay: Anticonvulsant activity against maximal electroshock-induced seizures in ip dosed Swiss albino mouse assessed as minimum effective dose after 4 hrs; format: functional; settings: read-out: MED
Procedure, shortened: (§5)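 Mice; compounds given ip at 30, 100 and 300 mg/kg and tested in the maximal electroshock seizure model at 0.5 and 4.0 h after dosing. Read-out is the minimal dose giving protection in half or more of the animals. Absence of activity is judged at the 300 mg/kg maximum.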

Mus musculus [10] = assay: Anticonvulsant activity against maximal electroshock-induced seizures in ip dosed Swiss albino mouse assessed as minimum effective dose after 0.5 hrs; format: functional; settings: read-out: MED; procedure, shortened: as §5
Mus musculus [11] = assay: Neurotoxicity in Swiss albino mouse at 300 mg/kg, ip after 4 hrs; format: toxicity, organism-based; parameters: dose 300 mg/kg, route intraperitoneal; settings: in vivo; procedure, shortened: as §2
Rattus norvegicus [12] = assay: Anticonvulsant activity against maximal electroshock-induced seizures in Wistar rat at 30 mg/kg, po after 0.25 hrs; format: functional, organism-based; parameters: dose 30 mg/kg
Procedure, shortened: (§6)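 Rats dosed orally at 30 mg/kg; maximal electroshock protection scored at 0.25, 0.5, 1, 2 and 4 h. Result is given as the number of protected rats out of four.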

Rattus norvegicus [13] = assay: Anticonvulsant activity against maximal electroshock-induced seizures in Wistar rat at 30 mg/kg, po after 0.5 hrs; format: functional, organism-based; parameters: dose 30 mg/kg; procedure, shortened: as §6
Rattus norvegicus [14] = assay: Anticonvulsant activity against maximal electroshock-induced seizures in Wistar rat at 30 mg/kg, po after 1 hr; format: functional, organism-based; parameters: dose 30 mg/kg; procedure, shortened: as §6
Rattus norvegicus [15] = assay: Neurotoxicity in Wistar rat at 30 mg/kg, po after 0.25 hrs; format: toxicity, organism-based; parameters: dose 30 mg/kg, route oral; settings: in vivo
Procedure, shortened: (§7)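 Oral dosing in rats at 30 mg/kg, neurotoxicity (rotorod) scored at 0.25, 0.5, 1, 2 and 4 h post-administration. Counts are out of four rats per time point.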

Rattus norvegicus [16] = assay: Neurotoxicity in Wistar rat at 30 mg/kg, po after 0.5 hrs; format: toxicity, organism-based; parameters: dose 30 mg/kg, route oral; settings: in vivo; procedure, shortened: as §7
Rattus norvegicus [17] = assay: Neurotoxicity in Wistar rat at 30 mg/kg, po after 1 hr; format: toxicity, organism-based; parameters: dose 30 mg/kg, route oral; settings: in vivo; procedure, shortened: as §7
Rattus norvegicus [18] = assay: Neurotoxicity in Wistar rat at 30 mg/kg, po after 2 hrs; format: toxicity, organism-based; parameters: dose 30 mg/kg, route oral; settings: in vivo; procedure, shortened: as §7
Rattus norvegicus [19] = assay: Increase in GABA level in Wistar rat midbrain assessed per mg of tissue at 100 mg/kg, ip after 2 hrs; format: functional; settings: route intraperitoneal
Procedure, shortened: (§8)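 Rats given 100 mg/kg ip and killed by decapitation 2 h later. Midbrain, medulla oblongata and cerebellum are placed separately in ice-cold 80% ethanol and processed for GABA, expressed per 100 mg tissue. Reference drug clobazam is given at 30 mg/kg ip. Values are mean ± SEM of six rats.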

Rattus norvegicus [20] = assay: Increase in GABA level in Wistar rat medulla oblangata assessed per mg of tissue at 100 mg/kg, ip after 2 hrs; format: functional, Medulla oblongata; settings: route intraperitoneal; procedure, shortened: as §8
Rattus norvegicus [21] = assay: Increase in GABA level in Wistar rat cerebellum assessed per mg of tissue at 100 mg/kg, ip after 2 hrs; format: functional; settings: route intraperitoneal; procedure, shortened: as §8
Mus musculus [22] = assay: Neurotoxicity in ip dosed Swiss albino mouse assessed as minimum dose required to cause toxicity after 4 hrs; format: organism-based; settings: in vivo; procedure, shortened: as §2
Mus musculus [23] = assay: Neurotoxicity in ip dosed Swiss albino mouse assessed as minimum dose required to cause toxicity after 0.5 hrs; format: organism-based; settings: in vivo; procedure, shortened: as §2
Rattus norvegicus [24] = assay: Anticonvulsant activity against subcutaneous strychnine-induced seizures in ip dosed Wistar rat assessed as minimum effective dose after 0.5 hrs; format: functional; settings: read-out: MED
Procedure, shortened: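 Rats given 30, 100 or 300 mg/kg ip and challenged with subcutaneous strychnine. Protection was read at 0.5 and 4.0 h after dosing. The value is the minimal dose that gave activity in half or more of the animals; no activity at 300 mg/kg was the highest-dose cut-off.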

Mus musculus [25] = assay: Anticonvulsant activity against subcutaneous pentylenetetrazole-induced seizures in Swiss albino mouse at 300 mg/kg, ip after 4 hrs; format: functional, organism-based; parameters: dose 300 mg/kg; procedure, shortened: as §4
Rattus norvegicus [26] = assay: Anticonvulsant activity against maximal electroshock-induced seizures in Wistar rat at 30 mg/kg, po after 2 hrs; format: functional, organism-based; parameters: dose 30 mg/kg; procedure, shortened: as §6
Rattus norvegicus [27] = assay: Neurotoxicity in Wistar rat at 30 mg/kg, po after 4 hrs; format: toxicity, organism-based; parameters: dose 30 mg/kg, route oral; settings: in vivo; procedure, shortened: as §7
Mus musculus [28] = assay: Anticonvulsant activity against subcutaneous pentylenetetrazole-induced seizures in ip dosed Swiss albino mouse assessed as minimum effective dose after 0.5 hrs; format: functional; settings: read-out: MED; procedure, shortened: as §4

SMILES	Activity (Mus musculus [4])	minimal effective dose (Rattus norvegicus [5]) [mg/kg]	MED (Rattus norvegicus [6])	minimal effective dose (Mus musculus [7]) [mg/kg]	MED (Mus musculus [8])	minimal effective dose (Mus musculus [9]) [mg/kg]	minimal effective dose (Mus musculus [10]) [mg/kg]	Activity (Mus musculus [11])	Activity (Rattus norvegicus [12])	Activity (Rattus norvegicus [13])	Activity (Rattus norvegicus [14])	Activity (Rattus norvegicus [15])	Activity (Rattus norvegicus [16])	Activity (Rattus norvegicus [17])	Activity (Rattus norvegicus [18])	Activity (Rattus norvegicus [19]) [µg]	Activity (Rattus norvegicus [20]) [µg]	Activity (Rattus norvegicus [21]) [µg]	Activity (Rattus norvegicus [26])	Activity (Rattus norvegicus [27])	other results
CN1C(=O)CC(=O)N(c2ccccc2)c2cc(Cl)ccc21 [CLOBAZAM]	–	–	–	–	–	–	–	–	–	–	–	–	–	–	–	–	–	–	–	–	Activity (Rattus norvegicus [1]): 69.51 µg; Activity (Rattus norvegicus [2]): 47.53 µg; Activity (Rattus norvegicus [3]): 35.44 µg
O=C(N/N=C(/c1ccccc1)c1ccc(O)cc1)Nc1nnc(COc2ccc3ccccc3c2)o1	Non-toxic	300	inactive	300	inactive	300	100	Non-toxic	inactive	inactive	inactive	Non-toxic	Non-toxic	Non-toxic	Non-toxic	62.25	37.74	31.41	–	–	–
O=C(N/N=C\c1ccc(O)cc1)Nc1nnc(COc2ccc3ccccc3c2)o1	–	300	–	–	inactive	300	100	–	inactive	inactive	–	Non-toxic	Non-toxic	Non-toxic	Non-toxic	53.77	35.48	28.53	inactive	–	Activity (Mus musculus [22]): 100 mg/kg; Activity (Mus musculus [23]): 100 mg/kg; minimal effective dose (Rattus norvegicus [24]): 100 mg/kg; MED (Mus musculus [25]): inactive
C/C(=N/NC(=O)Nc1nnc(COc2ccc3ccccc3c2)o1)c1ccc([N+](=O)[O-])cc1	Non-toxic	300	inactive	300	inactive	300	100	Non-toxic	inactive	–	inactive	Non-toxic	Non-toxic	Non-toxic	–	45.5	40.42	27.56	inactive	Non-toxic	–
O=C(N/N=C(/c1ccccc1)c1ccc([N+](=O)[O-])cc1)Nc1nnc(COc2ccc3ccccc3c2)o1	Non-toxic	300	inactive	300	–	300	100	Non-toxic	inactive	inactive	inactive	Non-toxic	Non-toxic	Non-toxic	Non-toxic	67.72	46.62	29.75	inactive	Non-toxic	minimal effective dose (Mus musculus [28]): 100 mg/kg
